ChEMBL document CHEMBL4346653, “A2B Adenosine Receptor Antagonists with Picomolar Potency” (J Med Chem, 2019)
pKi: −log10 of the molar value. Converted amounts (≈) assume the structure as drawn.

Tests used:
Adenosine receptor A2b [1] = target: T1, Adenosine receptor A2b (Mus musculus, UniProt Q60614); test: Displacement of [3H]PSB-603 from recombinant mouse A2B adenosine receptor expressed in CHO cell membranes measured after 75 mins by liquid scintillation counting method
T1 sequence (Q60614 whole entry): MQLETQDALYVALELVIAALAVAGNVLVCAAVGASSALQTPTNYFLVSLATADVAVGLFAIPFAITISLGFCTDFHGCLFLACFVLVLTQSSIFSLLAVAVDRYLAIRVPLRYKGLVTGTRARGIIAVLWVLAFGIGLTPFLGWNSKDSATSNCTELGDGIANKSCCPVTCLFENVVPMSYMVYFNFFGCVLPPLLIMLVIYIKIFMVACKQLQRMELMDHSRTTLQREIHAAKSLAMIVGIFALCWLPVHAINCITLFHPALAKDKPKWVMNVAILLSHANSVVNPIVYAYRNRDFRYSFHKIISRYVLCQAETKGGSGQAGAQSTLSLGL

Adenosine receptor A2a [2] = target: Adenosine receptor A2a (Mus musculus, UniProt Q60613); test: Displacement of [3H]MSX-2 from recombinant mouse A2A adenosine receptor expressed in CHO cell membranes measured after 60 mins by liquid scintillation counting method
Adenosine receptor A1 [3] = target: T2, Adenosine receptor A1 (Mus musculus, UniProt Q60612); test: Displacement of [3H]CCPA from recombinant mouse A1 adenosine receptor expressed in CHO cell membranes measured after 60 mins by liquid scintillation counting method
T2 sequence (Q60612 whole entry): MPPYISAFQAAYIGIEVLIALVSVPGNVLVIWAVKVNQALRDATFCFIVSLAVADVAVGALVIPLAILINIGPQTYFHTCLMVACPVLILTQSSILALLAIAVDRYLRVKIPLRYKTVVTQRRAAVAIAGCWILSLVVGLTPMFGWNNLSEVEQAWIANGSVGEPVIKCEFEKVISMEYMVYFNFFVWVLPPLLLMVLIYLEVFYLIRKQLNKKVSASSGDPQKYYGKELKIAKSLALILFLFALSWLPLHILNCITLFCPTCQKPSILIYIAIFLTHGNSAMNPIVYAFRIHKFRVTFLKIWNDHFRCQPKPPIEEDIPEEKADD

Adenosine receptor A3 [4] = target: T3, Adenosine receptor A3 (Mus musculus, UniProt Q61618); test: Displacement of [3H]NECA from recombinant mouse A3 adenosine receptor expressed in CHO cell membranes measured after 180 mins by liquid scintillation counting method
T3 sequence (Q61618 whole entry): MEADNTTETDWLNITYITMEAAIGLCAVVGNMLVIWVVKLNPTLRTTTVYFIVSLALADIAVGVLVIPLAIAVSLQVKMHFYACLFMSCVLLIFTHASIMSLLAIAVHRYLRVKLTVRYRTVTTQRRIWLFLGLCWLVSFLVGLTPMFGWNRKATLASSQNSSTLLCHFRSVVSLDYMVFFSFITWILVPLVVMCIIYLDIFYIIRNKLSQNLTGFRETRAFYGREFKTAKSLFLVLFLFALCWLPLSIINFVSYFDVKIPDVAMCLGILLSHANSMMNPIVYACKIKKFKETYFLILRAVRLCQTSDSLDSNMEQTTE

Adenosine receptor A3 [5] = target: T4, Adenosine receptor A3 (Rattus norvegicus, UniProt P28647); test: Binding affinity to rat A3 adenosine receptor
T4 sequence (P28647 whole entry): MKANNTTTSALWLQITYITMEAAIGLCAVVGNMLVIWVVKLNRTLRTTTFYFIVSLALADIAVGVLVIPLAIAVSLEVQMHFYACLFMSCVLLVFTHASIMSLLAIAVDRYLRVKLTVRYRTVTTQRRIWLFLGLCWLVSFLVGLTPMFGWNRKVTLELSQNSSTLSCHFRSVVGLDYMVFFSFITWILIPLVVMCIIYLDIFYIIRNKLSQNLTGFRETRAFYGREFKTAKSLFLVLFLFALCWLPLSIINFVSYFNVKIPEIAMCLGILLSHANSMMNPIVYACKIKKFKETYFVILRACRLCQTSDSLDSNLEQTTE

Adenosine receptor A2a [6] = target: T5, Adenosine receptor A2a (Homo sapiens, UniProt P29274); test: Displacement of [3H]MSX-2 from recombinant human A2A adenosine receptor expressed in CHO cell membranes measured after 60 mins by liquid scintillation counting method
Method in brief: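 Human A2A receptor binding against [3H]MSX-2, n = 3. Ki values (± SEM, nM) come from concentration-inhibition curves. Some Ki values are marked as derived from an extrapolated curve.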

Adenosine receptor A1 [7] = target: T2, Adenosine receptor A1; test: Displacement of [3H]DPCPX from recombinant mouse A1 adenosine receptor expressed in CHO cell membranes measured after 60 mins by liquid scintillation counting method
Adenosine receptor A2b [8] = target: T6, Adenosine receptor A2b (Rattus norvegicus, UniProt P29276); test: Displacement of [3H]PSB-603 from recombinant rat A2B adenosine receptor expressed in CHO cell membranes measured after 75 mins by liquid scintillation counting method
T6 sequence (P29276 whole entry): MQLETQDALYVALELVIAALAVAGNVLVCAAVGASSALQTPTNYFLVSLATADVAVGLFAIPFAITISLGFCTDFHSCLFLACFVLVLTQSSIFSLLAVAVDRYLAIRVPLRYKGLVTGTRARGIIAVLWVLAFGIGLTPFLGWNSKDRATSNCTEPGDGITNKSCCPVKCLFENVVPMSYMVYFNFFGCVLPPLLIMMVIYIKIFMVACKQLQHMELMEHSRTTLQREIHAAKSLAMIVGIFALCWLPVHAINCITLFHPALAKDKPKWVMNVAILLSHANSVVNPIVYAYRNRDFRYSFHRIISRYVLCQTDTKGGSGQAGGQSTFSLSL

[9] = Semi-thermodynamic solubility of the compound at 200 uM after 24 hrs by LC/MS-based shake-flask method; assay type: physicochemical; conditions: read-out: Therm_solubility
Adenosine receptor A2a [10] = target: T5, Adenosine receptor A2a; test: Displacement of [3H]ZM241385 from recombinant human A2A adenosine receptor expressed in CHO cell membranes measured after 60 mins by topcount scintillation counting method
Adenosine receptor A2b [11] = target: T7, Adenosine receptor A2b (Homo sapiens, UniProt P29275); test: Displacement of [3H]DPCPX from recombinant human A2B adenosine receptor expressed in HEK293 cell membranes measured after 60 mins by topcount scintillation counting method
T7 sequence (P29275 whole entry): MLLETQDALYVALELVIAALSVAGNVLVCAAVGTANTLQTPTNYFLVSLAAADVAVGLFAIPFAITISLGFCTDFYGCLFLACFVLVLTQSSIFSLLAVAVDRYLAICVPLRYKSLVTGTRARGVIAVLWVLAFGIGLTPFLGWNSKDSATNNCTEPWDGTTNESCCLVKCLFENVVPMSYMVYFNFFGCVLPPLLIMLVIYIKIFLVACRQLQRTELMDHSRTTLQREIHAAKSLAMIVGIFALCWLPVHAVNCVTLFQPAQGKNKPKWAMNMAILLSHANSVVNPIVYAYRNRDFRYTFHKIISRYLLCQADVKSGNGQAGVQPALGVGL

Adenosine receptor A1 [12] = target: T8, Adenosine receptor A1 (Homo sapiens, UniProt P30542); test: Displacement of [3H]DPCPX from recombinant human A1 adenosine receptor expressed in CHO cell membranes measured after 120 mins by topcount scintillation counting method
T8 sequence (P30542 whole entry): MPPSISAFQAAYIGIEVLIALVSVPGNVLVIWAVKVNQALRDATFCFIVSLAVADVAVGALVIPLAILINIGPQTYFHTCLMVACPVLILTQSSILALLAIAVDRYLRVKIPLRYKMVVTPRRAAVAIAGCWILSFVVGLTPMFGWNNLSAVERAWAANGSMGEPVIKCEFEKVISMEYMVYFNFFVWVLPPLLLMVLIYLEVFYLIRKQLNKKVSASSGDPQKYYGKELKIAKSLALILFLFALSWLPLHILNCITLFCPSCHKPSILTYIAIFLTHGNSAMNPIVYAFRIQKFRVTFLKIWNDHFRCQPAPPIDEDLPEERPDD

Adenosine receptor A3 [13] = target: T9, Adenosine receptor A3 (Homo sapiens, UniProt P0DMS8); test: Displacement of [3H]MRE3008-F20 from recombinant human A3 adenosine receptor expressed in CHO cell membranes measured after 120 mins by topcount scintillation counting method
T9 sequence (P0DMS8 whole entry): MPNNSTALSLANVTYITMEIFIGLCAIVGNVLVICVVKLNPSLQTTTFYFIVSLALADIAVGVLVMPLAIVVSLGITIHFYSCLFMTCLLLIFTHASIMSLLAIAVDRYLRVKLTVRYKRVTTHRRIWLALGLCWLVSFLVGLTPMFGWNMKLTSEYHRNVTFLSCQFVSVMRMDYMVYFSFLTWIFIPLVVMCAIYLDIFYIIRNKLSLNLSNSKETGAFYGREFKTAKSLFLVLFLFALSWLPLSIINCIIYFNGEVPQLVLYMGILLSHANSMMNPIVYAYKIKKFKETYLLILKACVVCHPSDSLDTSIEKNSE

T5 sequence (P29274 whole entry): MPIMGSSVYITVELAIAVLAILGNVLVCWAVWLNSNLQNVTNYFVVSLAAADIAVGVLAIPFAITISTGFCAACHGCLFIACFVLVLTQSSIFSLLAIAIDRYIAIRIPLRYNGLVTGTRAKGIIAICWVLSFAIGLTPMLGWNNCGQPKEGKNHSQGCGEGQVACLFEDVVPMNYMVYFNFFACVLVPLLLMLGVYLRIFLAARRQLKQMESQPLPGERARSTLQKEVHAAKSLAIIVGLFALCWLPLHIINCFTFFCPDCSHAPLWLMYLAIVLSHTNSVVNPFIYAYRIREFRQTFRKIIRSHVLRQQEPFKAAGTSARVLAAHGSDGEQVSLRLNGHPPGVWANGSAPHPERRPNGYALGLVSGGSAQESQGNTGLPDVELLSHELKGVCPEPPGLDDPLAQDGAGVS
Sequence of Adenosine receptor A2a (Mus musculus, UniProt Q60613) (Q60613 whole entry): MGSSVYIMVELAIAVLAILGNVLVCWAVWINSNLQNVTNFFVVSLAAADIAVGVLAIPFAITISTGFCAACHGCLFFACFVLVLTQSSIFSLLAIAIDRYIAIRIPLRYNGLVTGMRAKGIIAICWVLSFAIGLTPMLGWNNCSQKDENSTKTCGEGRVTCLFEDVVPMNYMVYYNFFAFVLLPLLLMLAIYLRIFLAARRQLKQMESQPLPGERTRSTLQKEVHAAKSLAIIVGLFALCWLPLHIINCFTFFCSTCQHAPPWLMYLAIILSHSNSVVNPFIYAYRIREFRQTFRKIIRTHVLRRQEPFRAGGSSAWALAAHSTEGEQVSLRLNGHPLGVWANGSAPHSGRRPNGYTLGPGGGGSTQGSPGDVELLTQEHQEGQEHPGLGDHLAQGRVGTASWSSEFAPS

pKi (Adenosine receptor A2b [1])	pKi (Adenosine receptor A2a [2])	pKi (Adenosine receptor A3 [4])	pKi (Adenosine receptor A3 [5])	solubility thermodynamic at 24 h, 200 µM [9]	SMILES	further results
				3.2 µM (≈ 1.74 µg/mL)	CCCn1c(=O)[nH]c2nc(-c3ccc(S(=O)(=O)N4CCN(Cc5ccc(Cl)cc5)CC4)cc3)[nH]c2c1=O	
				3.2 µM (≈ 1.69 µg/mL)	CCCn1c(=O)[nH]c2nc(-c3ccc(S(=O)(=O)N4CCN(c5ccc(Cl)cc5)CC4)cc3)[nH]c2c1=O	

More lines, now with the values behind:

SMILES	pKi (Adenosine receptor A2b [1])	pKi (Adenosine receptor A2a [2])	pKi (Adenosine receptor A3 [4])	pKi (Adenosine receptor A3 [5])	solubility thermodynamic at 24 h, 200 µM [9]	further results
CCCn1c(=O)c2[nH]c(-c3ccc(OCC(=O)Nc4ccc(C#N)cc4)cc3)nc2n(CCC)c1=O	8.51	< 5.00	< 5.00	< 5.00		pKi (Adenosine receptor A1 [3]): 8.84
CCCn1c(=O)[nH]c2nc(-c3ccc(S(=O)(=O)O)cc3)[nH]c2c1=O	5.71	< 5.00	< 5.00	< 5.00		pKi (Adenosine receptor A2a [6]): 5.42; pKi (Adenosine receptor A1 [7]): 6.23; pKi (Adenosine receptor A2b [8]): 5.50
O=C(Nc1nc2nn(CCCc3ccccc3)cc2c2nc(-c3ccco3)nn12)c1cccc2ccccc12						pKi (Adenosine receptor A2a [10]): 6.10; pKi (Adenosine receptor A2b [11]): 7.70; pKi (Adenosine receptor A1 [12]): 5.96; pKi (Adenosine receptor A3 [13]): 6.52
